The source made the active and inactive calls. No cut-off for these calls is given here.
Tests used:
[1] = MRT(0 to infinity) in Sprague-Dawley rat at 2 mg/kg, iv up to 24 hrs by LC-MS/MS analysis; conditions: in vivo
[2] = Stability in Sprague-Dawley rat liver microsomes assessed as remaining compound […] up to 60 mins in presence of NADPH by LC-MS/MS analysis; assay type: ADME, Microsome; conditions: read-out: Stabilty
[3] = system: 3T3-L1; test: Lipid lowering activity in mouse 3T3-L1 cells assessed as reduction in adipogenic cocktail-induced triglyceride levels at 5 uM incubated for 6 days by GPO-POD assay relative to control; assay type: functional; design: scale not given: the % may be the effect or the level left; conditions: time 6 day
Summary of the method: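 Confluent 3T3-L1 cells were treated from day 0 in cocktail (IBMX, dexamethasone, insulin) for 3 days, then re-dosed in insulin medium for 3 more days. For dose–response, concentrations were 0–10 µM (0.01, 0.1, 0.3, 1, 3, 10). On day 6, cells were lysed in 0.2% Triton X-100 and TG was measured by GPO-POD and normalized to BCA protein as % of control. EC50 was fitted from the dose–response. N = 4.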

[4] = system: 3T3-L1; test: Activation of AMPK pathway in adipogenic cocktail-induced mouse 3T3-L1 cells assessed as increase in AMP to ATP ratio at 1 uM after 24 hrs; assay type: cell-based; conditions: filed as activator
[5] = system: 3T3-L1; test: Inhibition of mouse 3T3-L1 cells adipocyte differentiation assessed as reduction in adipogenic cocktail-induced C/EBPbeta mRNA expression after 24 hrs by RT-qPCR analysis; assay type: functional, cell-based; conditions: dose 0.01-1 µM
Summary of the method: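 Confluent 3T3-L1 preadipocytes received differentiation cocktail (0.5 mM IBMX, 100 ng/mL dexamethasone, 2 µg/mL insulin) with compound (0.01–1 µM; metformin 1 mM) for 24 h. mRNA was measured by SYBR Green RT-qPCR (30 cycles), normalized to β-actin, with the differentiated control set to 1. N = 4 independent experiments.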

[6] = AUC(0 to infinity) in Sprague-Dawley rat at 2 mg/kg, iv up to 24 hrs by LC-MS/MS analysis; conditions: in vivo
[7] = system: 3T3-L1; test: Activation of AMPK pathway in mouse 3T3-L1 cells assessed as increase in TFAM mRNA expression at 1 uM after 24 hrs by RT-qPCR analysis; assay type: cell-based; conditions: filed as activator
[8] = MRT(0 to infinity) in Sprague-Dawley rat at 2 mg/kg, iv up to 24 hrs by LC-MS/MS analysis; assay type: ADME, organism-based; conditions: in vivo
Summary of the method: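 Male SD rats (180–220 g, n = 3) received compound in ethanol/saline (5:95), either intravenously at 2 mg/kg or intragastrically at 5 mg/kg. Plasma was sampled at 0, 0.5, 1, 2, 4, 8, 12 and 24 h. Concentrations were measured by LC-MS/MS, and PK parameters were calculated from the concentration–time data.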

[9] = system: Mus musculus; test: Antiobesity activity in high fat diet-induced obese C57BL/6J mouse model assessed as blood urea nitrogen level at 20 mg/kg, ip administered for every other days for 6 weeks by auto-analyzer method (reference value: 14.6 +/- 1.4 mM); assay type: functional
[10] = system: C2C12; test: Activation of AMPK pathway in mouse C2C12 cells assessed as increase in glucose uptake at 0.3 to 1 uM after 6 hrs by 2-NBDG/Hoechst 33342 staining based Confocal microscopic method; assay type: cell-based; conditions: filed as activator, dose 0.3-1 µM
Summary of the method: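 C2C12 myoblasts kept in DMEM with 10% FBS and 1% penicillin/streptomycin at 37 °C under 5% CO2.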

[11] = system: 3T3-L1; test: Inhibition of mouse 3T3-L1 cells adipocyte differentiation assessed as reduction in adipogenic cocktail-induced C/EBPalpha protein expression at 0.3 to 1 uM after 24 hrs by Western blot analysis; assay type: functional, cell-based; conditions: dose 0.3-1 µM
Summary of the method: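 3T3-L1 preadipocytes were exposed to adipogenic cocktail with compound (0.3 or 1 µM) and harvested on day 1. Lysates were resolved by SDS-PAGE, immunoblotted (primary antibody overnight at 4 °C, HRP secondary) and quantified by densitometry normalized to actin.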

[12] = system: 3T3-L1; test: Lipid lowering activity in mouse 3T3-L1 cells assessed as adipogenic cocktail-induced triglyceride levels at 1 uM after 3 to 6 days by GPO-POD assay relative to control; assay type: functional; conditions: time 3-6 day
Summary of the method: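 3T3-L1 cells were differentiated (cocktail on days 0–3, insulin thereafter) with 1 µM compound present during defined windows (days 0–3, 3–6, 6–9, or 0–3/0–6/0–9). TG was measured at day 9 by GPO-POD after Triton X-100 lysis and sonication. TG was normalized to BCA protein and expressed as % of differentiated control.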

[13] = system: Mus musculus; test: Antiobesity activity in high fat diet-induced obese C57BL/6J mouse model assessed as total bilirubin level at 20 mg/kg, ip administered for every other days for 6 weeks by auto-analyzer method (reference value: 1.3 +/- 0.12 mM); assay type: functional
[14] = system: 3T3-L1; test: Activation of AMPK pathway in adipogenic cocktail-induced mouse 3T3-L1 cells with SiRNA-induced AMPKalpha knock down assessed as decrease in PPARgamma protein expression at 1 uM after 24 hrs by Western blot analysis; assay type: cell-based
Summary of the method: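 3T3-L1 cells at 80% density transfected with 50 nM AMPKα siRNA or negative control for 24 h. Once confluent, differentiated with adipogenic cocktail with or without compound. Protein by Western blot normalized to actin. TG measured by GPO-POD kit, normalized to BCA protein, expressed as % of control.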

[15] = system: Mus musculus; test: Antiobesity activity in high fat diet-induced obese C57BL/6J mouse model assessed as cholesterol level at 20 mg/kg, ip administered for every other days for 6 weeks by auto-analyzer method (reference value: 6.2 +/- 0.3 mM); assay type: functional
Summary of the method: (§1)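 Male C57BL/6J mice (7–8 weeks) fed HFC diet (60% fat, 1% cholesterol) for up to 14 weeks. From week 9, given 20 mg/kg i.p. every other day for 6 weeks in saline with 10% ethanol and 10% castor oil, or vehicle. Body weight and food intake recorded daily. At end, mice fasted 6 h, anesthetized, and blood collected into EDTA. Plasma chemistry run on an auto-analyzer; insulin by ultra-sensitive ELISA.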

[16] = system: Mus musculus; test: Antiobesity activity in high fat diet-induced obese C57BL/6J mouse model assessed as glucose level at 20 mg/kg, ip administered for every other days for 6 weeks by auto-analyzer method (reference value: 11.8 +/- 1.3 mM); assay type: functional
Summary of the method: as §1

[17] = system: 3T3-L1; test: Activation of AMPK pathway in mouse 3T3-L1 cells assessed as increase in NRF2 mRNA expression at 0.3 to 1 uM after 24 hrs by RT-qPCR analysis; assay type: cell-based; conditions: filed as activator, dose 0.3-1 µM
[18] = system: Mus musculus; test: Antiobesity activity in high fat diet-induced obese C57BL/6J mouse model assessed as creatinine level at 20 mg/kg, ip administered for every other days for 6 weeks by auto-analyzer method (reference value: 14.9 +/- […]); assay type: functional
Summary of the method: as §1

[19] = system: Mus musculus; test: Antiobesity activity in high fat diet-induced obese C57BL/6J mouse model assessed as ratio of LDL cholesterol level to HDL cholesterol level at 20 mg/kg, ip administered for every other days for 6 weeks by auto-analyzer method (reference value: 0.4 +/- 0.13); assay type: functional

Row | SMILES | MRT inf [1] [h] | remaining at 1 h [2] [%] | Activity [3] [%] | Activity [4] | inhibition [5] | AUC(0-inf) [6] [ng·h/mL] | Activity [7] | MRT inf [8] [h] | Activity [9] [mM] | Activity [10] | inhibition [11] | Activity [12] [%] | Activity [13] [mmol] | Activity [14] | Activity [15] [mM] | Activity [16] [mM] | Activity [17] | Activity [18] [µM] | Ratio [19]
1 | CN(C)CCCNc1nc(-c2[nH]c3ccccc3c2C=O)nc2ccccc12 | 3.56 | 71 | 89.3 | Active | Dose-dependent effect | 671 | Active | – | – | – | – | – | – | – | – | – | – | – | –
2 | COc1ccc2[nH]c(-c3nc(NCCCCN4CCCC4)c4ccccc4n3)c(C=O)c2c1 | – | 80.7 | – | – | Dose-dependent effect | – | – | 5.7 | 11.5 | Active | Active | 61.8 | 0.9 | inactive | 4.7 | 9.3 | Active | 14.5 | 0.25

From ChEMBL document CHEMBL4732044, “Discovery of a promising agent IQZ23 for the treatment of obesity and related metabolic disorders” (Eur J Med Chem, 2020)
